# Measurements reported in ChEMBL document CHEMBL4613298, “GPBAR1 Activation by C6-Substituted Hyodeoxycholane Analogues Protect against Colitis” (ACS Med Chem Lett, 2020).
# The source made the active and inactive calls. The calls are words filed in the database; no cut-off is given here.
# How the values were obtained:
# Mus musculus [1] = experiment: Effect on IL-6 mRNA expression in Gpbar1 deficient TNBS-induced C57BL/6NCrl mouse model of colitis harboring assessed as reduction in IL-6 mRNA expression at 30 mg/kg, po by RT-PCR analysis; type: functional, organism-based
# In short: (§1)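 Gpbar1+/+ and Gpbar1–/– mice given TNBS alone or with test agent at 30 mg/kg; colon samples analysed by RT-PCR for relative mRNA of Il-1β, Il-6, Tnf-α, Il-10 and Gpbar1.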
# Mus musculus [2] = experiment: Antiinflammatory activity in Gpbar1 (+/+) TNBS-induced C57BL/6NCrl mouse model of colitis assessed as reduction in IL-6 mRNA expression at 30 mg/kg, po by RT-PCR analysis; type: functional, organism-based; in short: as §1
# Mus musculus [3] = experiment: Anti-colitis activity in Gpbar1 (-/-) TNBS-induced C57BL/6NCrl mouse model of colitis assessed as decrease in Clinical Disease activity index at 30 mg/kg, po; type: functional, organism-based
# In short: (§2)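 Gpbar1+/+ and Gpbar1–/– mice given TNBS alone or with test agent at 30 mg/kg; body weight change and CDAI followed over the colitis course; colon sections H&E stained (10× magnification); n = 5 per group.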
# Mus musculus [4] = experiment: Anti-colitis activity in Gpbar1 (+/+) TNBS-induced C57BL/6NCrl mouse model of colitis assessed as colon damage at 30 mg/kg, po by H and E staining analysis; type: functional, organism-based; in short: as §2
# [5] = Aqueous solubility of compound in pH 7.4 PBS/MeOH at 10 mM after 24 hrs by LC-MS analysis; type: physicochemical; settings: buffer, pH 7.4, 24 h, 10000 µM
# Mus musculus [6] = experiment: Antiinflammatory activity in Gpbar1 (+/+) TNBS-induced C57BL/6NCrl mouse model of colitis assessed as reduction in TNFalpha mRNA expression at 30 mg/kg, po by RT-PCR analysis; type: functional, organism-based; in short: as §1
# [7] = target: T1, G-protein coupled bile acid receptor 1 (Homo sapiens) (UniProt Q8TDU6); experiment: Agonist activity at GPBAR1 receptor in LPS-stimulated human THP1 cells assessed as increase in IL-10 expression at 10 uM after 18 hrs by RT-PCR analysis; type: cell-based; settings: THP-1
# T1 sequence (whole entry): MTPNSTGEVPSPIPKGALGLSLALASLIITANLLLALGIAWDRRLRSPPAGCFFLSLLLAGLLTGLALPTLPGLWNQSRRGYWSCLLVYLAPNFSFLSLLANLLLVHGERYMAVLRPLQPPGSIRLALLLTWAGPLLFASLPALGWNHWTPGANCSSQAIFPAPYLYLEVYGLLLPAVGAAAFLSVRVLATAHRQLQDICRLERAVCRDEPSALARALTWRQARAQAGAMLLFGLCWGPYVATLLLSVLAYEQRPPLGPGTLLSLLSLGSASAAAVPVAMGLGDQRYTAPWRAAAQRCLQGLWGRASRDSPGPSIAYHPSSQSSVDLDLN
# In short: (§3)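 THP1 monocytic/macrophage cells primed with LPS, then coincubated with or without test agent at 10 μM; expression of cytokine genes (IL-1β, IL-6, TNF-α, IL-10) measured.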
# Mus musculus [8] = experiment: Anti-colitis activity in Gpbar1 (+/+) TNBS-induced C57BL/6NCrl mouse model of colitis assessed as decrease in Clinical Disease activity index at 30 mg/kg, po; type: functional, organism-based; in short: as §2
# Mus musculus [9] = experiment: Anti-colitis activity in Gpbar1 (+/+) TNBS-induced C57BL/6NCrl mouse model of colitis assessed as effect on body weight loss at 30 mg/kg, po; type: functional, organism-based; in short: as §2
# Mus musculus [10] = experiment: Effect on IL-10 mRNA expression in Gpbar1 deficient TNBS-induced C57BL/6NCrl mouse model of colitis harboring […] expression at 30 mg/kg, po by RT-PCR analysis; type: functional, organism-based; in short: as §1
# Mus musculus [11] = experiment: Effect on TNFalpha mRNA expression in Gpbar1 deficient TNBS-induced C57BL/6NCrl mouse model of colitis harboring […] expression at 30 mg/kg, po by RT-PCR analysis; type: functional, organism-based; in short: as §1
# [12] = target: T2, Bile acid receptor (Homo sapiens) (UniProt Q96RI1); experiment: Transactivation of FXR (unknown origin) expressed in HepG2 cells co-expressing pSG5RXR/pGL4.70 assessed as maximum receptor activation at 10 uM after 18 hrs by IR1 driven dual renilla-luciferase reporter gene assay relative to relative to CDCA; type: cell-based
# T2 sequence (whole entry): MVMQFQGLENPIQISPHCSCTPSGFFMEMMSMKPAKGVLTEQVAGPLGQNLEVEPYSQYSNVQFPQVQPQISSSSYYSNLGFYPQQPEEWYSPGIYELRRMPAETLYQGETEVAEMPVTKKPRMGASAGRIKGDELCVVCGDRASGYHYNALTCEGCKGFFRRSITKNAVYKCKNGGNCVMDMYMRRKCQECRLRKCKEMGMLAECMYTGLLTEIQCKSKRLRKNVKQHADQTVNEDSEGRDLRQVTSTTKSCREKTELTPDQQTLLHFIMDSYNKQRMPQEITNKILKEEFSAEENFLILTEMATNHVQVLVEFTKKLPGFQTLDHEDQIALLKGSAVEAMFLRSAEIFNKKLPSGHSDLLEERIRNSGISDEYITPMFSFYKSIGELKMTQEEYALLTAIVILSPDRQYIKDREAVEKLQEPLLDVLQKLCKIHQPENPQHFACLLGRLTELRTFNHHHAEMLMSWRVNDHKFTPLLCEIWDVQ
# In short: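 FXR reporter assay in HepG2 cells transfected with FXR and an IR1-driven luciferase reporter, compound at 10 μM. Efficacy is maximal IR1 transactivation relative to CDCA (10 μM). One experiment, triplicate.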
# Mus musculus [13] = experiment: Antiinflammatory activity in Gpbar1 (+/+) TNBS-induced C57BL/6NCrl mouse model of colitis assessed as increase in IL-10 mRNA expression at 30 mg/kg, po by RT-PCR analysis; type: functional, organism-based; in short: as §1
# Homo sapiens = species: Homo sapiens; experiment: Selectivity index, ratio of transactivation of human GPBAR1 receptor expressed in HEK293T cells assessed as maximum receptor activation at 10 uM to transactivation of human FXR (unknown origin) expressed in HepG2 cells co-expressing pSG5RXR/pGL4.70 assessed as maximum receptor activation at 10 uM; type: cell-based
# In short: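 Ratio of percent activity at GPBAR1 (HEK-293T, CRE-luciferase, 10 μM, vs TLCA 10 μM) to percent activity at FXR (HepG2, IR1-luciferase, 10 μM, vs CDCA 10 μM). Both taken from the same triplicate experiment.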
# [14] = target: T1, G-protein coupled bile acid receptor 1 (Homo sapiens); experiment: Transactivation of human GPBAR1 receptor expressed in HEK293T cells assessed as maximum receptor activation at 10 uM after 18 hrs by cAMP response element driven renilla-luciferase dual reporter gene assay relative to TLCA; type: functional, cell-based; settings: HEK-293T
# In short: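 HEK-293T cells transfected with GPBAR1 and a CRE-driven luciferase reporter, exposed to compound at 10 μM. Efficacy is maximal CRE transactivation as percent of that caused by TLCA (10 μM). One experiment, triplicate.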
# Mus musculus [15] = experiment: Effect on IL-1beta mRNA expression in Gpbar1 deficient TNBS-induced C57BL/6NCrl mouse model of colitis harboring […] expression at 30 mg/kg, po by RT-PCR analysis; type: functional, organism-based; in short: as §1
# Mus musculus [16] = experiment: Antiinflammatory activity in Gpbar1 (+/+) TNBS-induced C57BL/6NCrl mouse model of colitis assessed as reduction in IL-1beta mRNA expression at 30 mg/kg, po by RT-PCR analysis; type: functional, organism-based; in short: as §1
# Mus musculus [17] = experiment: Anti-colitis activity in Gpbar1 (-/-) TNBS-induced C57BL/6NCrl mouse model of colitis assessed as colon damage at 30 mg/kg, po by H and E staining analysis; type: functional, organism-based; in short: as §2
# Mus musculus [18] = experiment: Anti-colitis activity in Gpbar1 (-/-) TNBS-induced C57BL/6NCrl mouse model of colitis assessed as effect on body weight loss at 30 mg/kg, po; type: functional, organism-based; in short: as §2
# [19] = target: T1, G-protein coupled bile acid receptor 1 (Homo sapiens); experiment: Agonist activity at GPBAR1 receptor in human THP1 cells assessed as reduction in LPS-induced IL-6 expression at 10 uM after 18 hrs by RT-PCR analysis; type: cell-based; settings: THP-1; in short: as §3
# [20] = target: T1, G-protein coupled bile acid receptor 1 (Homo sapiens); experiment: Agonist activity at GPBAR1 receptor in human THP1 cells assessed as reduction in LPS-induced TNFalpha expression at 10 uM after 18 hrs by RT-PCR analysis; type: cell-based; settings: THP-1; in short: as §3
# [21] = target: T1, G-protein coupled bile acid receptor 1 (Homo sapiens); experiment: Agonist activity at GPBAR1 receptor in human THP1 cells assessed as reduction in LPS-induced IL-1beta expression at 10 uM after 18 hrs by RT-PCR analysis; type: cell-based; settings: THP-1; in short: as §3
smiles,measurement,setting,value
CC[C@]1(O)C[C@H]2[C@@H]3CC[C@H]([C@H](C)CC#N)[C@@]3(C)CC[C@@H]2[C@@]2(C)CC[C@@H](O)C[C@@H]12,Activity,Mus musculus [1],inactive
same,Activity,Mus musculus [2],Active
same,Activity,Mus musculus [3],inactive
same,Activity,Mus musculus [4],Active
same,solubility,[5],Soluble
same,Activity,Mus musculus [6],Active
same,Activity,[7],Active
same,Activity,Mus musculus [8],Active
same,Activity,Mus musculus [9],Active
same,Activity,Mus musculus [10],inactive
same,Activity,Mus musculus [11],inactive
same,max activation,[12],12.3%
same,Activity,Mus musculus [13],Active
same,Selectivity Index,Homo sapiens,8.2
same,max activation,[14],101%
same,Activity,Mus musculus [15],inactive
same,Activity,Mus musculus [16],Active
same,Activity,Mus musculus [17],inactive
same,Activity,Mus musculus [18],inactive
same,Activity,[19],Active
same,Activity,[20],Active
same,Activity,[21],Active
